Where two headings read alike, the source gives them in different places. Values belong to the molecule of their own block, whether it stands above or below them.
What was measured:
[1] = assay type: in vitro ADME, human; conditions: for proportion of platinum found in blood cells: after 2 h, ~10 μM in whole human blood, 37 °C
How it was run: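 Fresh heparinised human whole blood was spiked from a 1 mM aqueous stock to a final ~10 μM and incubated at 37 °C for 0, 0.5, 1, 2 and 24 h. It was centrifuged for 10 min at 2000 rcf in a 4 °C rotor. Plasma and cell fractions were microwave-digested in 25% nitric acid at 200 °C, and Pt was measured by ICP-MS. Values were normalised to haematocrit (47%) and fraction density, and the rate constant came from an exponential fit.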

[2] = Biotransformation / kinetic inertness in whole human blood by RP-ICP-MS; assay type: in vitro ADME; conditions: 37 °C; for stability of parent compound in whole human blood: 24 h incubation; for platinum(II) metabolites detected in whole human blood: after 24 h incubation
How it was run: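 Fresh human blood spiked with test compound was extracted in one of two ways: ice-cold acetonitrile with vortexing, sonication and centrifugation, or 0.1% formic acid, dry-ice freeze/sonication thaw, then 25% TCA precipitation. Supernatants were 0.45 μm filtered, diluted 1:5 in 50 mM ammonium formate (pH 6.0) and held at 4 °C. Species were separated by C18 RP-ICP-MS in triplicate, with a platinum(IV) reference QC for normalisation. Half-life came from a first-order fit.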

[3] = test system: SW480 (colon carcinoma) cells; conditions: 2 h exposure; cited from earlier work
[4] = test system: murine colon cancer model CT-26; conditions: i.p. and p.o. administration; cited from earlier work
[5] = test system: leukemia L1210 mouse model; conditions: cited from earlier work
[6] = whole human blood in vitro; cited from earlier work
[7] = 15 min after oral administration; cited from earlier work
[8] = kinetic model, exponential kinetics, whole human blood

Molecule: CC[NH][Pt]([Cl])([Cl])([NH]CC)([O]C(=O)CCC(=O)OCC)[O]C(=O)CCC(=O)OCC [Complex 4, (OC-6-33)-dichloridobis((4-ethoxy)-4-oxobutanoato)bis(ethylamine)platinum(IV)]
proportion of platinum found in blood cells [1]: around 60%
proportion of platinum found in blood cells ([1]; listed as Compound 4): 60%
drug-related platinum inside blood cells in equilibrium [1, 8]: 59.7 ± 0.9%
first-order rate constant of accumulation in blood cells [1, 8]: 1.2 ± 0.1 h⁻¹
proportion of platinum in red blood cells ([1]; time point 0, ~10 μM in whole human blood): 30%
stability of parent compound in whole human blood ([2]; 10 μM, RP-ICP-MS): could not be detected any more after 24 hours
platinum(II) metabolites detected in whole human blood ([2]; 10 μM, RP-ICP-MS): no notable amounts of hydrophilic platinum(II)-metabolites were detected
half-life in blood ([2]; first-order kinetic model, whole human blood): 45.4 ± 3.3 min
platinum accumulation in SW480 cells [3]: high platinum accumulation
anticancer activity in CT-26 model [4]: showed anticancer activity
efficacy in L1210 model [5]: efficacy

Molecule: O=C1[O][Pt]2([OH])([OH])([NH]C3CCCCC3[NH]2)[O]C1=O [Complex 1, (OC-6-33)-dihydroxido(1R,2R-diaminocyclohexane)oxalatoplatinum(IV)]
stability of parent compound in whole human blood ([2]; 10 μM, RP-ICP-MS): remain stable over 24 hours

stability of parent compound in whole human blood ([2]; 10 μM, RP-ICP-MS): remain stable over 24 hours
Molecule: CC(=O)[O][Pt]1([NH2])([NH2])([O]C(C)=O)[O]C(=O)C2(CCC2)C(=O)[O]1 [Complex 3, (OC-6-33)-diacetatodiammine(1,1-cyclobutanedicarboxylato)-platinum(IV)]

Molecule: (OC-6-33)-diacetato(1R,2R-diaminocyclohexane)oxalatoplatinum(IV) [Complex 2]
platinum(II) metabolites detected in whole human blood ([2]; 10 μM, RP-ICP-MS): a significant amount of oxaliplatin could be detected
species observed in whole human blood ([2]; over 6 hours incubation, 10 μM, RP-ICP-MS): only the intact complex was observed

Molecule: CC(=O)[O][Pt]([NH2])([Cl])([Cl])([NH]C1CCCCC1)[O]C(C)=O [satraplatin]
half-life for the disappearance of the parent compound [6]: 6.3 min
detection of parent compound in patient's plasma ultrafiltrate [7]: could not be detected any more
number of platinum-containing species in patient's plasma ultrafiltrate [7]: seven

Reference: article PMC5933005 (Dalton Transactions (Cambridge, England : 2003), 2018)
